Measured values of several laboratories.
Compare with care: the assays were run in different laboratories.
Target: Serine/threonine-protein kinase haspin (HASPIN, Homo sapiens, UniProt Q8TF76)
One construct used (Q8TF76 1-798): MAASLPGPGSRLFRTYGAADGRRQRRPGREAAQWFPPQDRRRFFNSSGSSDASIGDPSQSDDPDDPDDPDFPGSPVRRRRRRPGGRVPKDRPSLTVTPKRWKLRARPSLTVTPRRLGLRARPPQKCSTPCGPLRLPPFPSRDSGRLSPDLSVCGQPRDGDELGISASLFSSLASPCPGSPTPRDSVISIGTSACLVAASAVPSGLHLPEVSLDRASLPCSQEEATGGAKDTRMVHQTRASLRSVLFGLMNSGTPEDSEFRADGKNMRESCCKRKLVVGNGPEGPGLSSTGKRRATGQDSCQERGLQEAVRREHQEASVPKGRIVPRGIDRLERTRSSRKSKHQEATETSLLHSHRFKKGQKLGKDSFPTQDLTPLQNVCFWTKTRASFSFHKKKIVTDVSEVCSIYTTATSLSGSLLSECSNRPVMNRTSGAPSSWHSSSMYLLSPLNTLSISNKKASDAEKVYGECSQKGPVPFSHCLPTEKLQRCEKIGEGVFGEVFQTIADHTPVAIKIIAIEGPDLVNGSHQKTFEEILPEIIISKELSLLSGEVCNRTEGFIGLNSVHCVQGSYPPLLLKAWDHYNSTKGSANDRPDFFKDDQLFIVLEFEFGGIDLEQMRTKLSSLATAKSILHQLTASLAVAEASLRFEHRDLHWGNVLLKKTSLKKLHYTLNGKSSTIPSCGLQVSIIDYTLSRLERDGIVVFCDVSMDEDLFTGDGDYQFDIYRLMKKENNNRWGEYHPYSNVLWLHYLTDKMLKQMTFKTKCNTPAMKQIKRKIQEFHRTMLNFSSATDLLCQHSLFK

O=c1[nH]c2ccccc2n1C1CCN(Cc2ccc(-c3[nH]c4cc5ncnc5cc4nc3-c3ccccc3)cc2)CC1
remaining signal (cell-free assay; 0.5 µM): 106%

Nc1ncc(-c2nc(N3CCOCC3)nc(N3CCOCC3)n2)c(C(F)F)n1
remaining binding (binding, competition with immobilised ligand; 10 µM): 71%

N#CC1(c2ccccn2)CCN(Cc2cc(C(=O)O)c(=O)n3ccccc23)CC1
remaining binding (cell-free assay, competition with immobilised ligand; 1 µM): 100%

CC(C)(C)c1cc(C=C(C#N)C#N)cc(Br)c1O
remaining activity (enzyme activity, inhibitor; 0.5 µM): 67.2%

Cn1cc(-c2cccc(N3CCc4c(sc5c4CC(C)(C)C5)C3=O)c2CO)cc(Nc2ccncn2)c1=O
inhibition (enzyme activity, inhibitor; 1 µM): -1%

C#Cc1n[nH]c2c(-c3cn([C@@H](C)c4ccccc4)c(=O)[nH]c3=O)cc(F)cc12
inhibition (enzyme activity, inhibitor; 0.1 µM): -5.9%

Cn1cncc1[C@](O)(COc1ccc(C#N)cc1-c1ccc(OC(F)(F)F)cc1)c1ccc(C#N)cc1
remaining binding (cell-free assay, competition with immobilised ligand; 1 µM): 100%

Cn1cc(-c2cc(F)cc(N3CCn4c(cc5c4CCCC5)C3=O)c2CO)cc(Nc2ccc(N3CCN(C4COC4)CC3)cn2)c1=O
inhibition (enzyme activity, inhibitor; 0.1 µM): 8%

C#Cc1n[nH]c2c(-c3cn(C(C)c4ccccn4)c(=O)[nH]c3=O)cc(F)cc12 (stereo not shown)
inhibition (enzyme activity, inhibitor; 1 µM): 18.9%

COc1ncccc1-c1cnn2ccc(N3CCN(C(=O)OC(C)C)CC3)nc12
remaining binding (binding, competition with immobilised ligand; 1 µM): 80%
